Published values collected from several papers.
Lines come from different studies, so protocols differ.
ABL1 Q252H phosphorylated: Tyrosine-protein kinase ABL1, phosphorylated (ABL1, Homo sapiens, UniProt P00519, Q252H)
ABL1 H396P phosphorylated: Tyrosine-protein kinase ABL1, phosphorylated (ABL1, Homo sapiens, UniProt P00519, H396P)
ABL1 E255K phosphorylated: Tyrosine-protein kinase ABL1, phosphorylated (ABL1, Homo sapiens, UniProt P00519, E255K)
ABL1 non-phosphorylated: Tyrosine-protein kinase ABL1, non-phosphorylated (ABL1, Homo sapiens, UniProt P00519)
ABL1 F317I phosphorylated: Tyrosine-protein kinase ABL1, phosphorylated (ABL1, Homo sapiens, UniProt P00519, F317I)
ABL1 H396P non-phosphorylated: Tyrosine-protein kinase ABL1, non-phosphorylated (ABL1, Homo sapiens, UniProt P00519, H396P)
ABL1 Q252H non-phosphorylated: Tyrosine-protein kinase ABL1, non-phosphorylated (ABL1, Homo sapiens, UniProt P00519, Q252H)
ABL1 Y253F: Tyrosine-protein kinase ABL1 (ABL1, Homo sapiens, UniProt P00519, Y253F)
ABL1 phosphorylated: Tyrosine-protein kinase ABL1, phosphorylated (ABL1, Homo sapiens, UniProt P00519)

SMILES | target | effect on | method | concentration | remaining binding
c1cncc(-c2cccc(Nc3nccc(NC4CCCCC4)n3)c2)c1 | Tyrosine-protein kinase ABL1, phosphorylated (ABL1, Homo sapiens, UniProt P00519, T315I) | binding | competition with immobilised ligand | 10 µM | 73%
Nc1ncc2c(n1)-c1c([nH]c3ccc(C#CC4CC4)cc13)CCCC2 | ABL1 Q252H phosphorylated | binding | competition with immobilised ligand | 1 µM | 94%
COc1ncc2cc3ccccc3nc2c1C#N | Tyrosine-protein kinase ABL1, phosphorylated (ABL1, Homo sapiens, UniProt P00519, F317L) | cell-free assay | competition with immobilised ligand | 5 µM | 86%
COc1ccnn2ncc(-c3ccnc(N(C)C)n3)c12 | Tyrosine-protein kinase ABL1 (ABL1, Homo sapiens, UniProt P00519, Q252H) | binding |  | 1 µM | 82%
COc1cnc(Nc2cccc(S(N)(=O)=O)c2)nc1N1CCN(c2ccccc2)CC1 | ABL1 H396P phosphorylated | binding | competition with immobilised ligand | 1 µM | 87%
N#Cc1ccccc1CSc1nnc2c(n1)[nH]c1ccccc12 | ABL1 E255K phosphorylated | binding | competition with immobilised ligand | 10 µM | 85%
CC1CCCN1c1nccc(-c2cnn3ncccc23)n1 (centres unmarked) | ABL1 non-phosphorylated | binding | competition with immobilised ligand | 1 µM | 97%
CN1CCN(c2ccc(Nc3nccc(-c4cccc([N+](=O)[O-])c4)n3)cc2C(F)(F)F)CC1 | Tyrosine-protein kinase ABL1 (ABL1, Homo sapiens, UniProt P00519, M351T) | binding |  | 10 µM | 2.7%
O=C(NS(=O)(=O)c1ccc(NCC2CCOCC2)c([N+](=O)[O-])c1)c1ccc(N2CCN(Cc3ccc(C(F)(F)F)cc3-c3ccc(Cl)cc3)CC2)cc1Oc1cnc2[nH]ccc2c1 | ABL1 H396P phosphorylated | cell-free assay | competition with immobilised ligand | 1 µM | 92%
O=C(Nc1c[nH]nc1C(=O)NC1CCNCC1)c1cc(F)cc(F)c1 | ABL1 F317I phosphorylated | binding | competition with immobilised ligand | 1 µM | 85%
O=C(c1ccc(Nc2nccc(-c3cc4ccccc4s3)n2)cc1)N1CCC(N2CCCC2)CC1 | ABL1 H396P non-phosphorylated | binding | competition with immobilised ligand | 1 µM | 3.1%
C=CC(=O)N1CCC(C(=O)NCC(=O)N2CCN(c3nc(-c4cnc(N)nc4C(F)F)nc(N4CCOCC4)n3)CC2)CC1 | ABL1 H396P phosphorylated | binding | competition with immobilised ligand | 1 µM | 83%
CN(C)c1nccc(-c2cnn3ncccc23)n1 | Tyrosine-protein kinase ABL1 (ABL1, Homo sapiens, UniProt P00519, H396P) | binding |  | 1 µM | 89%
O=C(O)[C@H]1[C@H](Cn2nnc3ccccc3c2=O)CC[C@@H]1C(=O)c1ccc(OCCC2CCOCC2)cc1 | ABL1 H396P non-phosphorylated | cell-free assay | competition with immobilised ligand | 1 µM | 94%
C[C@@H](c1ccc(-n2cnc3c(N)ncnc32)cc1)N1CCc2nn(C)c(Cc3ccccc3)c2C1=O | ABL1 Q252H non-phosphorylated | binding | competition with immobilised ligand | 0.1 µM | 26%
O=C(NCCCN1CCOCC1)c1ccc(Nc2nccc(-c3cc4ccccc4s3)n2)cc1 | Tyrosine-protein kinase ABL1, phosphorylated (ABL1, Homo sapiens, UniProt P00519, M351T) | binding | competition with immobilised ligand | 1 µM | 49%
F[C@@H]1CCN(c2nccc(-c3cnn4ncccc34)n2)C1 | Tyrosine-protein kinase ABL1 (ABL1, Homo sapiens, UniProt P00519, F317L) | binding |  | 1 µM | 100%
CCN1CCN(Cc2ccc(C(=O)Nc3ccc(C)c(Oc4ccc5c(c4)CC(=O)N5)c3)cc2C(F)(F)F)CC1 | ABL1 F317I phosphorylated | binding | competition with immobilised ligand | 1 µM | 24%

SMILES | target | effect on | method | concentration | remaining binding
Nc1c(C(=O)NCc2ccc(C(=O)NCCCC3CCCCC3)cc2)cnn1-c1ccccc1 | ABL1 Q252H non-phosphorylated | cell-free assay | competition with immobilised ligand | 0.1 µM | 87%
COc1cnc(Nc2cccc(S(N)(=O)=O)c2)nc1N1CCN(c2ccccc2)C(=O)C1 | ABL1 E255K phosphorylated | binding | competition with immobilised ligand | 1 µM | 86%
Cc1cnn2ncc(-c3ccnc(N(C)C)n3)c2c1 | ABL1 Y253F | binding |  | 1 µM | 85%
O=C(c1ccc(Nc2ncc(Cl)c(-c3cc4ccccc4s3)n2)cc1)N1CCC(N2CCCC2)CC1 | ABL1 E255K phosphorylated | binding | competition with immobilised ligand | 1 µM | 13%
CCOCCn1cc(C(=O)Nc2ccc(-n3nc(-c4cccnc4)cc3C(F)(F)F)cn2)ccc1=O | ABL1 Q252H phosphorylated | cell-free assay | competition with immobilised ligand | 1 µM | 73%
c1cnn2ncc(-c3ccnc(N4CCC45COC5)n3)c2c1 | ABL1 non-phosphorylated | binding |  | 1 µM | 68%
O=C(N[C@H]1CCCCC/C=C\C2C[C@@]2(C(=O)O)NC(=O)[C@@H]2C[C@@H](Oc3ccncc3)CN2C1=O)OC1CCCC1 (some centres unmarked) | ABL1 F317I phosphorylated | binding |  | 1 µM | 96%
C[C@H]1CCN(c2nccc(-c3cnn4ncccc34)n2)C1 | ABL1 phosphorylated | binding |  | 1 µM | 59%
CSc1cccnc1N1CCN(Cc2nc3ccccc3[nH]2)CC1 | Tyrosine-protein kinase ABL1, phosphorylated (ABL1, Homo sapiens, UniProt P00519, Y253F) | cell-free assay | competition with immobilised ligand | 1 µM | 76%
O=C(NCCCN1CCOCC1)c1ccc(Nc2ncc(Cl)c(-c3ccc(Cl)s3)n2)cc1 | Tyrosine-protein kinase ABL1, non-phosphorylated (ABL1, Homo sapiens, UniProt P00519, F317L) | binding | competition with immobilised ligand | 1 µM | 71%
N[C@H]1CCN(c2nccc(-c3cnn4ncccc34)n2)C1 | ABL1 Y253F | binding |  | 1 µM | 53%
CCS(=O)(=O)c1cc2cc(C[C@](O)(CC(C)(C)c3ccc(F)cc3C(N)=O)C(F)(F)F)[nH]c2cn1 | ABL1 non-phosphorylated | cell-free assay | competition with immobilised ligand | 1 µM | 100%
O=C(NCC1CCOCC1)c1n[nH]cc1NC(=O)c1c(F)cccc1F | ABL1 H396P phosphorylated | binding | competition with immobilised ligand | 1 µM | 93%
Cc1cnc(Nc2ccc(C(=O)N3CCC(N4CCCC4)CC3)cc2)nc1-c1cc2ccccc2s1 | Tyrosine-protein kinase ABL1, non-phosphorylated (ABL1, Homo sapiens, UniProt P00519, T315I) | binding | competition with immobilised ligand | 1 µM | 0.1%
CN(c1ccnc(CNc2nc(Nc3ccc4c(c3)CC(=O)N4)ncc2C(F)(F)F)n1)S(C)(=O)=O | ABL1 phosphorylated | cell-free assay | competition with immobilised ligand | 1 µM | 40%
O=C(c1ccc(Nc2ncc(Cl)c(-c3ccc(Cl)s3)n2)cc1)N1CCC(N2CCCC2)CC1 | ABL1 phosphorylated | binding | competition with immobilised ligand | 1 µM | 4.3%
CNC(=O)[C@@H]1CC[C@@H](n2c(-c3ccc4cnccc4c3)nc3ccc(C(=O)NCc4cccc(C(N)=O)c4)cc32)C1 | ABL1 phosphorylated | binding | competition with immobilised ligand | 1 µM | 90%
